“Also recorded” adds a separate entry of the source. Read-outs that look alike come from different tables or passages of the source.
How the values were obtained:
[1] = target: human BSEP ABC transporter (Homo sapiens, UniProt O95342); assay: BSEP vesicular transport inhibition Ki determination assay; assay type: biochemical
Summary of the method: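 Inside-out membrane vesicles expressing BSEP. Transporter-specific taurocholate accumulation was measured across a range of test compound concentrations.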

[2] = target: T1, human NTCP (Homo sapiens, UniProt Q14973); assay: NTCP uptake transporter inhibition Ki determination in CHO cells; assay type: cell-based; settings: based on alpha >> 1, increasing Km, nearly constant Vmax
T1 sequence (Q14973 1-349): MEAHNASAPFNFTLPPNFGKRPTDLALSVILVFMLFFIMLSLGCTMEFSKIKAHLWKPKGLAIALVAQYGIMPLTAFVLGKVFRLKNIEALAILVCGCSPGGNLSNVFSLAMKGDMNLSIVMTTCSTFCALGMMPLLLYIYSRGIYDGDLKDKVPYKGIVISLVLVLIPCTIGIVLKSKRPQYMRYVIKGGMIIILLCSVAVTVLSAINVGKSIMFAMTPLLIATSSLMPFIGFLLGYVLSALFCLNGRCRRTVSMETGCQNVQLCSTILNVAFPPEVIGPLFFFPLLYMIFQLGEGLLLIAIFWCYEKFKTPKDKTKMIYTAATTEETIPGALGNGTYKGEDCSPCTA

[3] = system: HepG2 cells; assay: In vitro ROS assay; assay type: cell-based, human; settings: nominal media concentrations up to 200 μM, 1 h or 24 h
[4] = system: TAK-875-treated patients; settings: cited from earlier work; for patients with ALT elevations > 3× ULN: clinical
[5] = system: primary human hepatocytes; settings: ref Wolenski et al., 2017; cited from earlier work
[6] = system: HepG2 cells; settings: ref Otieno et al., 2018, cited from earlier work; for effect on OCR / basal respiration: HepG2 cells
[7] = ref Wolenski et al., 2017; cited from earlier work
[8] = rat; ref unpublished data; cited from earlier work
[9] = system: patients with T2D; settings: Phase II clinical trials, ref Kaku et al., 2015; cited from earlier work

Sequence of human BSEP ABC transporter (O95342 whole entry): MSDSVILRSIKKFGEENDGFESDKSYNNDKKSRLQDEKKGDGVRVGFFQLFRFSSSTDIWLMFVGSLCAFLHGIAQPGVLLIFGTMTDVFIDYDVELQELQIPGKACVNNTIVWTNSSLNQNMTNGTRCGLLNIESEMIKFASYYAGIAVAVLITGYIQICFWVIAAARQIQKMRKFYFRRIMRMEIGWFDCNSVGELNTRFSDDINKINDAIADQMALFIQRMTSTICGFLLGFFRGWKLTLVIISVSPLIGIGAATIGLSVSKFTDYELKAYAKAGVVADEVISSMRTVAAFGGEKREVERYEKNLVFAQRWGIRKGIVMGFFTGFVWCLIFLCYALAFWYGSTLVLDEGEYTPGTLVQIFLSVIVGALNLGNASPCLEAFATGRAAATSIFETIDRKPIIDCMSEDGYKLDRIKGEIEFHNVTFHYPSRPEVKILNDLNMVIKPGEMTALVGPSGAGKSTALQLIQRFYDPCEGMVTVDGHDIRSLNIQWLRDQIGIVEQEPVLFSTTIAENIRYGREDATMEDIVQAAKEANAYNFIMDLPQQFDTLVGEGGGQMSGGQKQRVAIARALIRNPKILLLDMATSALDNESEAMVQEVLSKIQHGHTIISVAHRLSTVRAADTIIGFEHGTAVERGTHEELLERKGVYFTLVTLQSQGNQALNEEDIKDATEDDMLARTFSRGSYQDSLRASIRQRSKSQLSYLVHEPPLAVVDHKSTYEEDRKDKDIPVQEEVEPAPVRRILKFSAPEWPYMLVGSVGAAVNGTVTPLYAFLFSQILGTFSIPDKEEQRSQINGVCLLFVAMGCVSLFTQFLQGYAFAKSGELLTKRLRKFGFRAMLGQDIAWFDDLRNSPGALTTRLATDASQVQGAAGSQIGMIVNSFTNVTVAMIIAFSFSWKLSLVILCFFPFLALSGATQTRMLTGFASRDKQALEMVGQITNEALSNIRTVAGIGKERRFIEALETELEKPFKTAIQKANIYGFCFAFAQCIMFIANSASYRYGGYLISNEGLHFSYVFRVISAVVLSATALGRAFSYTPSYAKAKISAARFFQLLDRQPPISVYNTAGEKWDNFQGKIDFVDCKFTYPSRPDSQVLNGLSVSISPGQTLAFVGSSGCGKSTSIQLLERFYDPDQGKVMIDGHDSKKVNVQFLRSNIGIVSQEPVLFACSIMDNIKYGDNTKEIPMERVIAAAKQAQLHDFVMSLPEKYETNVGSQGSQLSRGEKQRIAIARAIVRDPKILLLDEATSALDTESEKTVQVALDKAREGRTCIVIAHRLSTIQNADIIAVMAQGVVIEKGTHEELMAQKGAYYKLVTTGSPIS

| mode of NTCP inhibition [2] | ROS production / oxidative stress (DHE fluorescence) [3] | SMILES | Ki [1] [µM] | mode of BSEP inhibition ([1]; based on alpha value, Km and Vmax trends) | BSEP alpha constant for inhibition ([1]; mixed-type inhibition model) | cases of serious liver injury, incidence ([4]; clinical trials, ref Marcinak et al., 2018) [%] | patients with ALT elevations > 3× ULN ([4]; daily doses of 200 mg, ref unpublished data) [%] | patients with ALT elevations > 3× ULN ([4]; daily doses ranging from 25 to 50 mg, ref Marcinak et al., 2018) [%] | cases of serious liver injury ([4]; in 9139 TAK-875-treated patients, ref Marcinak et al., 2018) [cases] | effect on oxygen consumption rate (OCR) [5] | effect on OCR / basal respiration [6] | compound-induced oxidative stress [7] | concentration in liver versus plasma [8] | effect on blood glucose levels and HbA1c [9] | effects on mitochondria [6] |
| --- | --- | --- | --- | --- | --- | --- | --- | --- | --- | --- | --- | --- | --- | --- | --- |
| competitive | not observed | Cc1cc(OCCCS(C)(=O)=O)cc(C)c1-c1cccc(COc2ccc3c(c2)OC[C@H]3CC(=O)O)c1 [TAK-875, fasiglifam] | 17.2 | mixed | 2.172 | 0.03 | 4.0 | 2.8 | 3 | reduce the oxygen consumption rate (OCR) in a dose-dependent manner | dose-dependent reduction in OCR | no evidence of compound-induced oxidative stress was detected; also recorded: not found to be inducers of oxidative stress | roughly equivalent | lowered blood glucose levels and glycated hemoglobin (HbA1c) | – |
| – | – | Cc1cc(OCCCS(C)(=O)=O)cc(C)c1-c1cccc(COc2ccc3c(c2)OC[C@H]3CC(=O)O[C@@H]2O[C@H](C(=O)O)[C@@H](O)[C@H](O)[C@H]2O)c1 [TAK-875-Glu] | – | – | – | – | – | – | – | reduce the oxygen consumption rate (OCR) in a dose-dependent manner | no effect on basal respiration | no evidence of compound-induced oxidative stress was detected; also recorded: not found to be inducers of oxidative stress | – | – | negligible effects on mitochondria |

— paper PMC6358270 (Toxicological Sciences, 2018)
